What all share (assay type): functional, cell-based
The subject of test [1] is MCF7. The experiment in a line: Antiproliferative activity in human MCF7 cells after 48 hrs by MTT assay. The following applies: MCF7, 48 h. An outline of the steps:
(§1)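 Cells exposed to compound for 48 h. Viability read by MTT, with absorbance of the solubilised MTT product at 570 nm. IC50 derived from at least three independent experiments.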

For test [2], the system named is K562. The experiment in a line: Antiproliferative activity in human K562 cells after 48 hrs by MTT assay. The following applies: K562, 48 h. An outline of the steps:
as §1

For test [3], the system named is A549. The experiment in a line: Antiproliferative activity in human A549 cells after 48 hrs by MTT assay. The following applies: A549, 48 h. An outline of the steps:
as §1

As a reminder, the IC50 is the concentration at which inhibition is half-maximal. Low readings indicate greater potency in that assay, high ones weaker potency in that assay. As for `Oc1ccc2cc1Oc1ccc(cc1)CCc1cccc(OCCN3CCCCC3)c1-c1ccc(cc1O)CC2`, the IC50 turned out to be 2.49 µM in test [1], 2.31 µM in test [2] and 2.13 µM in test [3].
The corresponding values for `COc1ccc(N2CCN(Cc3cc4cc(c3O)Oc3ccc(cc3)CCc3ccc(CN5CCN(c6ccc(OC)cc6)CC5)c(O)c3-c3ccc(cc3O)CC4)CC2)cc1` are above 20 µM, above 20 µM and above 20 µM.
Take `c1cc2c(c(OCCN3CCCC3)c1)-c1ccc(cc1OCCN1CCCC1)CCc1ccc(OCCN3CCCC3)c(c1)Oc1ccc(cc1)CC2`: the IC50 in test [1] worked out at 0.88 µM; in test [2] it was 1.79 µM; in test [3] it was 1.04 µM.
The like results for `c1cc2c(c(OCCCN3CCCC3)c1)-c1ccc(cc1OCCCN1CCCC1)CCc1ccc(OCCCN3CCCC3)c(c1)Oc1ccc(cc1)CC2` were, in that order, 2.12 µM, 2.13 µM and 1.67 µM.
The like results for `Oc1ccc2cc1Oc1ccc(cc1)CCc1cccc(OCCCN3CCCC3)c1-c1ccc(cc1O)CC2` were, in that order, 3.68 µM, 2.94 µM and 4.53 µM.
On to `CN(CCO)Cc1cc2cc(c1O)Oc1ccc(cc1)CCc1ccc(CN(C)CCO)c(O)c1-c1ccc(cc1O)CC2`, for which the IC50 turned out to be 6 µM in test [1], 5.67 µM in test [2] and 5.21 µM in test [3].
Take `CN1CCN(Cc2cc3cc(c2O)Oc2ccc(cc2)CCc2ccc(CN4CCN(C)CC4)c(O)c2-c2ccc(cc2O)CC3)CC1`: the IC50 came to 2.89 µM in test [1], 3.32 µM in test [2] and 2.16 µM in test [3].
In the case of `CN(C)c1cc2cc(c1O)Oc1ccc(cc1)CCc1cccc(O)c1-c1ccc(cc1O)CC2`, the IC50 in test [1], in test [2] and in test [3] was above 20 µM throughout.
Regarding `Oc1ccc2cc1Oc1ccc(cc1)CCc1ccc(CN3CCN(Cc4ccccc4)CC3)c(O)c1-c1ccc(cc1O)CC2`, the 50% inhibitory concentration (IC50) in test [1], in test [2] and in test [3] was above 20 µM in each case.
With `Oc1ccc2cc1Oc1ccc(cc1)CCc1ccc(CN3CCSCC3)c(O)c1-c1ccc(cc1O)CC2`, the half-inhibitory concentration (IC50) in test [1] was 15.8 µM; in test [2], 13.4 µM; in test [3], 16.3 µM.
The like results for `Oc1cc2ccc1-c1c(ccc(CN3CCOCC3)c1O)CCc1ccc(cc1)Oc1cc(cc(CN3CCOCC3)c1O)CC2` were, in that order, above 20 µM, above 20 µM and above 20 µM.
As to `CN(C)CCCOc1cccc2c1-c1ccc(cc1O)CCc1ccc(O)c(c1)Oc1ccc(cc1)CC2`, the 50% inhibitory concentration (IC50) in test [1] was 3.25 µM; in test [2] it was 2.61 µM; in test [3], 1.99 µM.
The like results for `Oc1cc2ccc1-c1c(ccc(CN3CCCCC3)c1O)CCc1ccc(cc1)Oc1cc(cc(CN3CCCCC3)c1O)CC2` were, in that order, 2.04 µM, 0.66 µM and 4.85 µM.
The corresponding values for `CN(C)CCCOc1ccc2cc1Oc1ccc(cc1)CCc1cccc(OCCCN(C)C)c1-c1ccc(cc1OCCCN(C)C)CC2` are 3.05 µM, 2.5 µM and 1.44 µM.
The corresponding values for `Oc1ccc2cc1Oc1ccc(cc1)CCc1ccc(CN3CCOCC3)c(O)c1-c1ccc(cc1O)CC2` are above 20 µM, above 20 µM and above 20 µM.
Consider `Oc1ccc2cc1Oc1ccc(cc1)CCc1ccc(CN3CCCC3)c(O)c1-c1ccc(cc1O)CC2`, for which the 50% inhibitory concentration (IC50) in test [1] was 2.41 µM; in test [2] it was 4.82 µM; in test [3], 2.26 µM.
Regarding `CC(C)(C)OC(=O)N1CCN(Cc2cc3cc(c2O)Oc2ccc(cc2)CCc2ccc(CN4CCN(C(=O)OC(C)(C)C)CC4)c(O)c2-c2ccc(cc2O)CC3)CC1`, the IC50 in test [1], in test [2] and in test [3] was above 20 µM throughout.
Consider `Oc1ccc2cc1Oc1ccc(cc1)CCc1cccc(OCCN3CCOCC3)c1-c1ccc(cc1O)CC2`, for which the IC50 is 5.02 µM in test [1], 10.1 µM in test [2] and 7.49 µM in test [3].
Take `c1cc2c(c(OCCN3CCOCC3)c1)-c1ccc(cc1OCCN1CCOCC1)CCc1ccc(OCCN3CCOCC3)c(c1)Oc1ccc(cc1)CC2`: the IC50 worked out at 4.19 µM in test [1], 3.43 µM in test [2] and 5.23 µM in test [3].
For the molecule `CN1CCN(Cc2ccc3c(c2O)-c2ccc(cc2O)CCc2ccc(O)c(c2)Oc2ccc(cc2)CC3)CC1`, the results for the IC50 in test [1], in test [2] and in test [3] were 6.02 µM, 3.31 µM and 5.59 µM, respectively.
The corresponding values for `CC(=O)Nc1cc2cc(c1O)Oc1ccc(cc1)CCc1cccc(O)c1-c1ccc(cc1O)CC2` are above 20 µM, above 20 µM and above 20 µM.
As for `CCN(CC)CCOc1ccc2cc1Oc1ccc(cc1)CCc1cccc(OCCN(CC)CC)c1-c1ccc(cc1OCCN(CC)CC)CC2`, the IC50 worked out at 0.56 µM in test [1], 0.65 µM in test [2] and 0.78 µM in test [3].
Take `Oc1cc2ccc1-c1c(ccc(CN3CCC(O)CC3)c1O)CCc1ccc(cc1)Oc1cc(cc(CN3CCC(O)CC3)c1O)CC2`: the 50% inhibitory concentration (IC50) was determined as 3.95 µM in test [1], 2.56 µM in test [2] and 3.26 µM in test [3].
The corresponding values for `CC(=O)Nc1cc2cc(c1OC(C)=O)Oc1ccc(cc1)CCc1cccc(OC(C)=O)c1-c1ccc(cc1OC(C)=O)CC2` are above 20 µM, above 20 µM and above 20 µM.
The like results for `CC(C)(C)OC(=O)N1CCN(Cc2ccc3c(c2O)-c2ccc(cc2O)CCc2ccc(O)c(c2)Oc2ccc(cc2)CC3)CC1` were, in that order, above 20 µM, above 20 µM and above 20 µM.
The like results for `CCCCN(CCCC)Cc1ccc2c(c1O)-c1ccc(cc1O)CCc1ccc(O)c(c1)Oc1ccc(cc1)CC2` were, in that order, above 20 µM, above 20 µM and above 20 µM.
Turning to `Oc1ccc2cc1Oc1ccc(cc1)CCc1cccc(OCCN3CCCC3)c1-c1ccc(cc1O)CC2`, the IC50 was 2.42 µM in test [1], 2.22 µM in test [2] and 2.02 µM in test [3].
The like results for `CN(C)CCOc1cccc2c1-c1ccc(cc1O)CCc1ccc(O)c(c1)Oc1ccc(cc1)CC2` were, in that order, 2.38 µM, 1.56 µM and 1.3 µM.
`CCCCN(CCCC)Cc1cc2cc(c1O)Oc1ccc(cc1)CCc1ccc(CN(CCCC)CCCC)c(O)c1-c1ccc(cc1O)CC2`: the IC50 in test [1], in test [2] and in test [3] was above 20 µM throughout.
In the case of `Oc1ccc2cc1Oc1ccc(cc1)CCc1ccc(CN3CCCCC3)c(O)c1-c1ccc(cc1O)CC2`, the half-maximal inhibitory concentration (IC50) in test [1] is 5.07 µM; in test [2], 5.88 µM; in test [3], 7.12 µM.
The corresponding values for `CN(C)Cc1cc2cc(c1O)Oc1ccc(cc1)CCc1ccc(CN(C)C)c(O)c1-c1ccc(cc1O)CC2` are 4.22 µM, 2.84 µM and 4.81 µM.
Take `Oc1ccc2cc1Oc1ccc(cc1)CCc1ccc(CN3CCC(O)CC3)c(O)c1-c1ccc(cc1O)CC2`: the figures for the IC50 in test [1], in test [2] and in test [3] were 9.05 µM, 7.07 µM and 5.74 µM, respectively.
The like results for `CCN(CC)Cc1ccc2c(c1O)-c1ccc(cc1O)CCc1ccc(O)c(c1)Oc1ccc(cc1)CC2` were, in that order, 7.59 µM, 7.86 µM and 5.74 µM.
Turning to `Oc1ccc2cc1Oc1ccc(cc1)CCc1cccc(OCCN3CCCCCC3)c1-c1ccc(cc1O)CC2`, the figures for the IC50 in test [1], in test [2] and in test [3] were 3.03 µM, 2.73 µM and 2.98 µM, respectively.
The corresponding values for `Oc1cc2ccc1-c1c(ccc(CN3CCSCC3)c1O)CCc1ccc(cc1)Oc1cc(cc(CN3CCSCC3)c1O)CC2` are 9.25 µM, 8.35 µM and 10.2 µM.
With `Nc1cc2cc(c1O)Oc1ccc(cc1)CCc1cccc(O)c1-c1ccc(cc1O)CC2`, the IC50 in test [1], in test [2] and in test [3] was above 20 µM throughout.
Regarding `Oc1cc2ccc1-c1c(ccc(CN3CCN(Cc4ccccc4)CC3)c1O)CCc1ccc(cc1)Oc1cc(cc(CN3CCN(Cc4ccccc4)CC3)c1O)CC2`, the IC50 in test [1], in test [2] and in test [3] was above 20 µM throughout.
As for `CCN(CC)Cc1cc2cc(c1O)Oc1ccc(cc1)CCc1ccc(CN(CC)CC)c(O)c1-c1ccc(cc1O)CC2`, the half-inhibitory concentration (IC50) was determined as 1.05 µM in test [1], 1.86 µM in test [2] and 3.78 µM in test [3].
The corresponding values for `c1cc2c(c(OCCN3CCCCCC3)c1)-c1ccc(cc1OCCN1CCCCCC1)CCc1ccc(OCCN3CCCCCC3)c(c1)Oc1ccc(cc1)CC2` are 0.66 µM, 0.26 µM and 0.53 µM.
The like results for `CCN(CC)CCOc1cccc2c1-c1ccc(cc1O)CCc1ccc(O)c(c1)Oc1ccc(cc1)CC2` were, in that order, 2.73 µM, 2.23 µM and 1.87 µM.
As to `c1cc2c(c(OCCN3CCCCC3)c1)-c1ccc(cc1OCCN1CCCCC1)CCc1ccc(OCCN3CCCCC3)c(c1)Oc1ccc(cc1)CC2`, the half-inhibitory concentration (IC50) in test [1] came out at 0.24 µM; in test [2], 0.56 µM; in test [3] it was 0.97 µM.
The corresponding values for `COCCN(CCOC)Cc1ccc2c(c1O)-c1ccc(cc1O)CCc1ccc(O)c(c1)Oc1ccc(cc1)CC2` are above 20 µM, above 20 µM and above 20 µM.
Regarding `CN(CCO)Cc1ccc2c(c1O)-c1ccc(cc1O)CCc1ccc(O)c(c1)Oc1ccc(cc1)CC2`, the IC50 in test [1] amounted to 8.28 µM; in test [2] it was 9.19 µM; in test [3], 9.07 µM.
As for `O=[N+]([O-])c1cc2cc(c1O)Oc1ccc(cc1)CCc1cccc(O)c1-c1ccc(cc1O)CC2`, the 50% inhibitory concentration (IC50) in test [1], in test [2] and in test [3] was above 20 µM in each case.
For the molecule `COCCN(CCOC)Cc1cc2cc(c1O)Oc1ccc(cc1)CCc1ccc(CN(CCOC)CCOC)c(O)c1-c1ccc(cc1O)CC2`, the half-inhibitory concentration (IC50) in test [1], in test [2] and in test [3] was above 20 µM in each case.
Take `COc1ccc(N2CCN(Cc3ccc4c(c3O)-c3ccc(cc3O)CCc3ccc(O)c(c3)Oc3ccc(cc3)CC4)CC2)cc1`: the IC50 in test [1], in test [2] and in test [3] was above 20 µM each time.

(Values after ChEMBL document CHEMBL4251549, “Design, synthesis and biological evaluation of nitrogen-containing macrocyclic bisbibenzyl derivatives as potent anticancer agents by targeting the lysosome” (Eur J Med Chem, 2017).)
